Assay results reported in ChEMBL document CHEMBL4007431, “Systematic variation of the benzenesulfonamide part of the GluN2A selective NMDA receptor antagonist TCN-201” (Eur J Med Chem, 2017).
Active and inactive are the calls of the source. The calls are words filed in the database; no cut-off is given here.

Legend:
Type in all cases: cell-based
[1] = target: T1, Glutamate NMDA receptor; Grin1/Grin2a (Rattus norvegicus) (UniProt P35439+Q00959); test: Antagonist activity at rat GluN1A/GluN2A receptor expressed in Xenopus laevis oocytes assessed as inhibition of glutamate/glycine-induced channel current at 500 nM at -70 mV holding potential by two electrode voltage clamp method relative to TCN-201
Procedure, shortened: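 GluN1a/GluN2A-coinjected oocytes (0.8 ng of each cRNA) under TEVC at −70 mV and room temperature, perfused with Ba2+-Ringer at pH 7.4. 10 µM (S)-glutamate and 10 µM glycine open the channel. Compound at 500 nM final (from 10 mM DMSO stock) in agonist solution. Current inhibition compared with the lead. At least five oocytes each. One-way ANOVA with Tukey post hoc test.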

[2] = target: Glutamate NMDA receptor; Grin1/Grin2b (Rattus norvegicus) (UniProt P35439+Q00960); test: Antagonist activity at rat GluN1A/GluN2B receptor expressed in Xenopus laevis oocytes assessed as inhibition of glutamate/glycine-induced channel current at 10 uM at -70 mV holding potential by two electrode voltage clamp method
Procedure, shortened: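 Oocytes were injected with GluN1a and GluN2B cRNA and recorded by TEVC with glutamate/glycine activation. Compounds tested at 10 µM, n = 5. One-way ANOVA with Tukey post hoc test.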

[3] = target: Glutamate NMDA receptor; Grin1/Grin2a (Rattus norvegicus, UniProt P35439+Q00959); test: Antagonist activity at rat GluN1A/GluN2A receptor expressed in Xenopus laevis oocytes assessed as inhibition of glutamate/glycine-induced channel current at -70 mV holding potential by two electrode voltage clamp method
Procedure, shortened: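 Oocytes (stage V, defolliculated) coinjected with 0.8 ng GluN1a and 0.8 ng GluN2A cRNA. TEVC at room temperature, holding −70 mV, perfusion with Ba2+-Ringer (10 HEPES, 90 NaCl, 1 KCl, 1.5 BaCl2 mmol/L, pH 7.4). Currents evoked by glutamate plus glycine. Compounds diluted from 10 mM DMSO stocks into agonist solution, 1 nM to 10 µM final. n = 5 oocytes per concentration. Logistic fit with minimum 0% and maximum 100%; x0 taken as the half-maximal inhibition.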

[4] = target: T1, Glutamate NMDA receptor; Grin1/Grin2a (Rattus norvegicus); test: Potency index, ratio of TCN-201 IC50 to compound IC50 for rat GluN1A/GluN2A receptor expressed in Xenopus laevis oocytes

fold change (FC) [1]	SMILES	further results
0.045	O=C(NNC(=O)c1ccc(CNS(=O)(=O)c2ccccc2Br)cc1)c1ccccc1	
0.019	O=C(NNC(=O)c1ccc(CNS(=O)(=O)c2ccccc2F)cc1)c1ccccc1	
1.19	O=C(NNC(=O)c1ccc(CNS(=O)(=O)c2cccc(I)c2)cc1)c1ccccc1	
0.351	O=C(NNC(=O)c1ccc(CNS(=O)(=O)c2ccccc2)cc1)c1ccccc1	
1.21	O=C(NNC(=O)c1ccc(CNS(=O)(=O)c2cccc(Cl)c2)cc1)c1ccccc1	
0.28	Cc1cccc(S(=O)(=O)NCc2ccc(C(=O)NNC(=O)c3ccccc3)cc2)c1	
1.27	O=C(NNC(=O)c1ccc(CNS(=O)(=O)c2cccc(Br)c2)cc1)c1ccccc1	inhibition [2]: inactive; Ratio IC50 [4]: 2.5; IC50 [3]: 204 nM
0.397	O=C(NNC(=O)c1ccc(CNS(=O)(=O)c2ccccc2[N+](=O)[O-])cc1)c1ccccc1	
0.279	O=C(NNC(=O)c1ccc(CNS(=O)(=O)c2ccc(Cl)cc2)cc1)c1ccccc1	
0.818	O=C(NNC(=O)c1ccc(CNS(=O)(=O)c2cccc(F)c2)cc1)c1ccccc1	
-0.092	O=C(NNC(=O)c1ccc(CNS(=O)(=O)c2ccccc2Cl)cc1)c1ccccc1	

More lines, now with the values behind:

SMILES	fold change (FC) [1]	further results
COc1cccc(S(=O)(=O)NCc2ccc(C(=O)NNC(=O)c3ccccc3)cc2)c1	-0.062	
O=C(NNC(=O)c1ccc(CNS(=O)(=O)c2ccc(I)cc2)cc1)c1ccccc1	0.051	
O=C(NNC(=O)c1ccc(CNS(=O)(=O)c2ccc([N+](=O)[O-])cc2)cc1)c1ccccc1	0.002	
O=C(NNC(=O)c1ccc(CNS(=O)(=O)c2cccc([N+](=O)[O-])c2)cc1)c1ccccc1	0.161	
O=C(NNC(=O)c1ccc(CNS(=O)(=O)c2ccc(Br)cc2)cc1)c1ccccc1	0.315	
O=C(O)c1ccc(S(=O)(=O)NCc2ccc(C(=O)NNC(=O)c3ccccc3)cc2)cc1	0.283	
O=C(NNC(=O)c1ccc(CNS(=O)(=O)c2ccc(F)c(Cl)c2)cc1)c1ccccc1		inhibition [2]: inactive; IC50 [3]: 512 nM
O=C(NNC(=O)c1ccc(CNS(=O)(=O)c2cccnc2)cc1)c1ccccc1	0.151	
O=C(NNC(=O)c1ccc(CNS(=O)(=O)c2ccc(F)cc2)cc1)c1ccccc1	0.103	
Nc1ccc(S(=O)(=O)NCc2ccc(C(=O)NNC(=O)c3ccccc3)cc2)cc1	0.379	
O=C(NNC(=O)c1ccc(CNS(=O)(=O)c2cccs2)cc1)c1ccccc1	0.529	
N#Cc1cccc(S(=O)(=O)NCc2ccc(C(=O)NNC(=O)c3ccccc3)cc2)c1	0.151	
